Key:
Assay type in all cases: functional
Conditions in all cases: read-out: GI
MDA-MB-468 = test: Antiproliferative activity against human MDA-MB-468 cells assessed as cell growth inhibition at 10 uM incubated for 48 hrs by SRB assay relative to control
SF-268 = test: Antiproliferative activity against human SF-268 cells assessed as cell growth inhibition at 10 uM incubated for 48 hrs by SRB assay relative to control
SF-295 = test: Antiproliferative activity against human SF-295 cells assessed as cell growth inhibition at 10 uM incubated for 48 hrs by SRB assay relative to control
Method in brief: (§1)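 Cells plated in 96-well plates at […] cells/well and preincubated 24 h at 37 °C, 5% CO2. Time-zero plates were TCA-fixed. Compound was diluted in medium with 50 µg/mL gentamicin and cells exposed for 48 h. Adherent cells fixed with 10% final TCA; suspension cells with 16% final TCA. Plates stained with 0.4% SRB in 1% acetic acid, dye solubilized in 10 mM Trizma, absorbance read at 515 nm. Percent growth calculated against time-zero and control.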

NCI-H522 = test: Antiproliferative activity against human NCI-H522 cells assessed as cell growth inhibition at 10 uM incubated for 48 hrs by SRB assay relative to control; method in brief: as §1
IGROV-1 = test: Antiproliferative activity against human IGROV-1 cells assessed as cell growth inhibition at 10 uM incubated for 48 hrs by SRB assay relative to control
M14 = test: Antiproliferative activity against human M14 cells assessed as cell growth inhibition at 10 uM incubated for 48 hrs by SRB assay relative to control; method in brief: as §1
SN12C = test: Antiproliferative activity against human SN12C cells assessed as cell growth inhibition at 10 uM incubated for 48 hrs by SRB assay relative to control
HCC 2998 = test: Antiproliferative activity against human HCC 2998 cells assessed as cell growth inhibition at 10 uM incubated for 48 hrs by SRB assay relative to control
LOX IMVI = test: Antiproliferative activity against human LOX IMVI cells assessed as cell growth inhibition at 10 uM incubated for 48 hrs by SRB assay relative to control
786-0 = test: Antiproliferative activity against human 786-0 cells assessed as cell growth inhibition at 10 uM incubated for 48 hrs by SRB assay relative to control
Hs-578T = test: Antiproliferative activity against human Hs-578T cells assessed as cell growth inhibition at 10 uM incubated for 48 hrs by SRB assay relative to control; method in brief: as §1
UACC-62 = test: Antiproliferative activity against human UACC-62 cells assessed as cell growth inhibition at 10 uM incubated for 48 hrs by SRB assay relative to control
Method in brief: (§2)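 Cells pre-incubated 24 h at 37°C, 5% CO2, then exposed to compound (DMSO stock diluted in medium with 50 µg/mL gentamicin) for 48 h. Adherent cells fixed with cold TCA (final 10%, 60 min, 4°C); suspension cells fixed with 16% TCA final. Stained with 0.4% SRB in 1% acetic acid for 10 min, dye solubilized in 10 mM Trizma base, absorbance read at 515 nm. Growth calculated against time-zero and untreated control plates.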

CCRF-CEM = test: Antiproliferative activity against human CCRF-CEM cells assessed as cell growth inhibition at 10 uM incubated for 48 hrs by SRB assay relative to control; method in brief: as §1
HOP-62 = test: Antiproliferative activity against human HOP-62 cells assessed as cell growth inhibition at 10 uM incubated for 48 hrs by SRB assay relative to control
Malme-3M = test: Antiproliferative activity against human Malme-3M cells assessed as cell growth inhibition at 10 uM incubated for 48 hrs by SRB assay relative to control
A498 = test: Antiproliferative activity against human A498 cells assessed as cell growth inhibition at 10 uM incubated for 48 hrs by SRB assay relative to control; method in brief: as §1
PC-3 = test: Antiproliferative activity against human PC-3 cells assessed as cell growth inhibition at 10 uM incubated for 48 hrs by SRB assay relative to control
SNB-19 = test: Antiproliferative activity against human SNB-19 cells assessed as cell growth inhibition at 10 uM incubated for 48 hrs by SRB assay relative to control; method in brief: as §2
HT-29 = test: Antiproliferative activity against human HT-29 cells assessed as cell growth inhibition at 10 uM incubated for 48 hrs by SRB assay relative to control; method in brief: as §1
MOLT-4 = test: Antiproliferative activity against human MOLT-4 cells assessed as cell growth inhibition at 10 uM incubated for 48 hrs by SRB assay relative to control
OVCAR-4 = test: Antiproliferative activity against human OVCAR-4 cells assessed as cell growth inhibition at 10 uM incubated for 48 hrs by SRB assay relative to control
MCF7 = test: Antiproliferative activity against human MCF7 cells assessed as cell growth inhibition at 10 uM incubated for 48 hrs by SRB assay relative to control
DU-145 = test: Antiproliferative activity against human DU-145 cells assessed as cell growth inhibition at 10 uM incubated for 48 hrs by SRB assay relative to control
SK-MEL-28 = test: Antiproliferative activity against human SK-MEL-28 cells assessed as cell growth inhibition at 10 uM incubated for 48 hrs by SRB assay relative to control; method in brief: as §1
COLO 205 = test: Antiproliferative activity against human COLO 205 cells assessed as cell growth inhibition at 10 uM incubated for 48 hrs by SRB assay relative to control
OVCAR-3 = test: Antiproliferative activity against human OVCAR-3 cells assessed as cell growth inhibition at 10 uM incubated for 48 hrs by SRB assay relative to control; method in brief: as §1
HCT-15 = test: Antiproliferative activity against human HCT-15 cells assessed as cell growth inhibition at 10 uM incubated for 48 hrs by SRB assay relative to control
HCT-116 = test: Antiproliferative activity against human HCT-116 cells assessed as cell growth inhibition at 10 uM incubated for 48 hrs by SRB assay relative to control
HL-60(TB) = test: Antiproliferative activity against human HL-60(TB) cells assessed as cell growth inhibition at 10 uM incubated for 48 hrs by SRB assay relative to control
Method in brief: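 Cells were plated at […] cells/well and preincubated 24 h at 37°C, 5% CO2, with time-zero plates TCA-fixed. Compound was diluted from DMSO stock in medium with 50 µg/mL gentamicin, then exposed for 48 h. Settled suspension cells were fixed with 80% TCA (final 16%), stained with 0.4% SRB and solubilized in 10 mM Trizma, A515. Growth was taken relative to Tz and control.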

CAKI-1 = test: Antiproliferative activity against human CAKI-1 cells assessed as cell growth inhibition at 10 uM incubated for 48 hrs by SRB assay relative to control
SNB-75 = test: Antiproliferative activity against human SNB-75 cells assessed as cell growth inhibition at 10 uM incubated for 48 hrs by SRB assay relative to control; method in brief: as §2
ACHN = test: Antiproliferative activity against human ACHN cells assessed as cell growth inhibition at 10 uM incubated for 48 hrs by SRB assay relative to control

| SMILES | inhibition of growth at 10 µM (MDA-MB-468) | inhibition of growth at 10 µM (SF-268) | inhibition of growth at 10 µM (SF-295) | inhibition of growth at 10 µM (NCI-H522) | inhibition of growth at 10 µM (IGROV-1) | inhibition of growth at 10 µM (M14) | inhibition of growth at 10 µM (SN12C) | inhibition of growth at 10 µM (HCC 2998) | inhibition of growth at 10 µM (LOX IMVI) | inhibition of growth at 10 µM (786-0) | inhibition of growth at 10 µM (Hs-578T) | inhibition of growth at 10 µM (UACC-62) | inhibition of growth at 10 µM (CCRF-CEM) | inhibition of growth at 10 µM (HOP-62) | inhibition of growth at 10 µM (Malme-3M) | inhibition of growth at 10 µM (A498) | inhibition of growth at 10 µM (PC-3) | inhibition of growth at 10 µM (SNB-19) | inhibition of growth at 10 µM (HT-29) | inhibition of growth at 10 µM (MOLT-4) | also measured |
| --- | --- | --- | --- | --- | --- | --- | --- | --- | --- | --- | --- | --- | --- | --- | --- | --- | --- | --- | --- | --- | --- |
| Cc1nc2c(cnn2-c2ccccc2)c(=O)n1-c1ccc(NC(=O)c2ccc([N+](=O)[O-])cc2)cc1 | 68.6% | < 15% | 56.3% | 38.9% | 31.1% | 24.6% | 29% | < 15% | 34.1% | 16.3% | 23.1% | 39.6% | 52.5% | < 15% | 34% | 19.6% | 33.7% | 25.4% | 21.6% | 63.4% | inhibition of growth at 10 µM (OVCAR-4): 48.2%; inhibition of growth at 10 µM (MCF7): 56.7%; inhibition of growth at 10 µM (DU-145): 21%; inhibition of growth at 10 µM (SK-MEL-28): 18.2%; inhibition of growth at 10 µM (COLO 205): 25.9%; inhibition of growth at 10 µM (OVCAR-3): < 15%; inhibition of growth at 10 µM (HCT-15): 28.6%; inhibition of growth at 10 µM (HCT-116): 55.6%; inhibition of growth at 10 µM (HL-60(TB)): 54%; inhibition of growth at 10 µM (CAKI-1): 31.5%; inhibition of growth at 10 µM (SNB-75): 32.9%; inhibition of growth at 10 µM (ACHN): 39.6% |
| Cc1nc2c(cnn2-c2ccccc2)c(=O)n1-c1ccc(NC(=O)c2ccc(Cl)cc2)cc1 | 84.3% | < 15% | 45.9% | 32.3% | 21.3% | 24.6% | 17% | 15.8% | 33.4% | 20.3% | 20.1% | 32.2% | 25.3% | 41.1% | 33.3% | < 15% | 36.7% | 16.3% | 28% | 30.7% | inhibition of growth at 10 µM (OVCAR-4): 53.9%; inhibition of growth at 10 µM (MCF7): 46.8%; inhibition of growth at 10 µM (DU-145): 17.8%; inhibition of growth at 10 µM (SK-MEL-28): 17.1%; inhibition of growth at 10 µM (COLO 205): 18.8%; inhibition of growth at 10 µM (OVCAR-3): 17.4%; inhibition of growth at 10 µM (HCT-15): 23.2%; inhibition of growth at 10 µM (HCT-116): 44.5%; inhibition of growth at 10 µM (HL-60(TB)): 48.1%; inhibition of growth at 10 µM (CAKI-1): 29.7%; inhibition of growth at 10 µM (SNB-75): 27.5%; inhibition of growth at 10 µM (ACHN): 32.6% |
| Cc1ccc(C(=O)Nc2ccc(-n3c(C)nc4c(cnn4-c4ccccc4)c3=O)cc2)cc1 | 78.9% | < 15% | 49.4% | 28.8% | 28.4% | 26.8% | 26.7% | < 15% | 32.8% | < 15% | 15.2% | 39.2% | 53.7% | 21.2% | 32.3% | < 15% | 28.4% | 17.9% | 28.8% | 65.7% | inhibition of growth at 10 µM (OVCAR-4): 50.2%; inhibition of growth at 10 µM (MCF7): 52.2%; inhibition of growth at 10 µM (DU-145): 15.1%; inhibition of growth at 10 µM (SK-MEL-28): 19.3%; inhibition of growth at 10 µM (COLO 205): 22.6%; inhibition of growth at 10 µM (OVCAR-3): < 15%; inhibition of growth at 10 µM (HCT-15): 24.6%; inhibition of growth at 10 µM (HCT-116): 48.5%; inhibition of growth at 10 µM (HL-60(TB)): 48.6%; inhibition of growth at 10 µM (CAKI-1): 27.6%; inhibition of growth at 10 µM (SNB-75): 17.2%; inhibition of growth at 10 µM (ACHN): 38.2% |

From ChEMBL document CHEMBL5356993, “Novel pyrazolo[3,4-d]pyrimidine derivatives: design, synthesis, anticancer evaluation, VEGFR-2 inhibition, and antiangiogenic activity” (RSC Med Chem, 2023)
